From ChEMBL document CHEMBL2062469, “1-(2-Mercaptobenzenesulfonyl)-3-hydroxyguanidines--novel potent antiproliferatives, synthesis and in vitro biological activity” (2012)

Columns and labels:
Format in all cases: functional
Malme-3M = test: Cytostatic activity against human MALME-3M cells
Procedure, shortened: (§1)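 NCI-60 human tumor cell line screen run by the US National Cancer Institute under the NIH Developmental Therapeutics Program protocol. A single-dose prescreen at 10 µM came first. Selected compounds then went into the 5-dose assay. Cytostatic activity is reported as GI50 (µM).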

NCI-H460 = test: Cytostatic activity against human NCI-H460 cells; procedure, shortened: as §1
UO-31 = test: Cytostatic activity against human UO31 cells
Procedure, shortened: (§2)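 Human tumour cell lines from the NCI-60 panel, tested at the US National Cancer Institute under the NIH Developmental Therapeutics Program protocol. A single-dose prescreen at 10 µM came first. Selected compounds then went to a 5-dose assay, which gave GI50 and TGI values in µM.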

UACC-62 = test: Cytostatic activity against human UACC62 cells; procedure, shortened: as §2
MDA-MB-435 = test: Cytostatic activity against human MDA-MB-435 cells; procedure, shortened: as §1
IGROV-1 = test: Cytostatic activity against human IGROV1 cells; procedure, shortened: as §1
SF-268 = test: Cytostatic activity against human SF268 cells; procedure, shortened: as §1
HT-29 = test: Cytostatic activity against human HT-29 cells; procedure, shortened: as §1
M14 = test: Cytostatic activity against human M14 cells; procedure, shortened: as §1
Hs-578T = test: Cytostatic activity against human Hs 578T cells; procedure, shortened: as §1
U-251 = test: Cytostatic activity against human U251 cells; procedure, shortened: as §2
NCI-H522 = test: Cytostatic activity against human NCI-H522 cells; procedure, shortened: as §1
SNB-75 = test: Cytostatic activity against human SNB75 cells; procedure, shortened: as §2
MDA-MB-231 = test: Cytostatic activity against human MDA-MB-231/ATCC cells; procedure, shortened: as §1
OVCAR-3 = test: Cytostatic activity against human OVCAR3 cells; procedure, shortened: as §1
UACC-257 = test: Cytostatic activity against human UACC257 cells; procedure, shortened: as §2

GI50 (NCI-H460)	GI50 (MDA-MB-435)	GI50 (HT-29)	GI50 (U-251)	GI50 (NCI-H522)	GI50 (MDA-MB-231)	GI50 (OVCAR-3)	SMILES	GI50 (Malme-3M)	GI50 (UO-31)	GI50 (UACC-62)	GI50 (IGROV-1)	GI50 (SF-268)	GI50 (M14)	GI50 (Hs-578T)	GI50 (SNB-75)	GI50 (UACC-257)
2.34 µM	2.63 µM	2.29 µM	10.7 µM	1.86 µM	5.13 µM	1.62 µM	N=C(NO)NS(=O)(=O)c1cc(-c2nnc(-c3ccc(Cl)cc3)s2)c(Cl)cc1SCc1ccc2c(c1)OCO2	2.24 µM	3.72 µM	2.14 µM	3.47 µM	2.04 µM	2.14 µM	2.4 µM	1.78 µM	3.55 µM
–	2 µM	–	1.95 µM	–	2.34 µM	–	N=C(NO)NS(=O)(=O)c1cc(-c2nc(-c3ccccc3)cs2)c(Cl)cc1SCc1ccc2c(c1)OCO2	–	–	2.14 µM	2.82 µM	1.86 µM	–	–	–	–
–	3.89 µM	–	11.2 µM	–	12.6 µM	–	N=C(NO)NS(=O)(=O)c1cc(-c2nc(-c3ccc(Cl)cc3)cs2)c(Cl)cc1SCc1ccc2c(c1)OCO2	–	–	7.76 µM	25.1 µM	6.46 µM	–	–	–	–
2.04 µM	–	2 µM	–	1.29 µM	–	1.7 µM	N=C(NO)NS(=O)(=O)c1cc(-c2nc(-c3ccccc3)no2)c(Cl)cc1SCc1ccc2c(c1)OCO2	2.19 µM	1.66 µM	1.82 µM	2.57 µM	1.91 µM	1.91 µM	2.63 µM	1.55 µM	2 µM
2.14 µM	–	1.82 µM	–	1.02 µM	–	1.7 µM	N=C(NO)NS(=O)(=O)c1cc(-c2nc(-c3ccc(Cl)cc3)no2)c(Cl)cc1SCc1ccc2c(c1)OCO2	2.63 µM	1.91 µM	1.7 µM	2.14 µM	1.82 µM	1.86 µM	2.69 µM	1.74 µM	1.91 µM
3.24 µM	–	4.17 µM	–	2.04 µM	–	2.19 µM	COc1cc(CSc2cc(Cl)c(-c3nnc(-c4ccccc4)s3)cc2S(=O)(=O)NC(=N)NO)cc(OC)c1OC	3.09 µM	3.98 µM	3.24 µM	3.72 µM	2.4 µM	4.07 µM	3.31 µM	1.86 µM	6.03 µM
34.7 µM	–	6.76 µM	–	8.91 µM	–	10.2 µM	COc1cc(CSc2cc(Cl)c(-c3nnc(-c4ccc(Cl)cc4)s3)cc2S(=O)(=O)NC(=N)NO)cc(OC)c1OC	97.7 µM	44.7 µM	16.2 µM	58.9 µM	9.55 µM	40.7 µM	8.13 µM	25.7 µM	26.3 µM
4.37 µM	–	7.24 µM	–	3.8 µM	–	4.79 µM	COc1cc(CSc2cc(Cl)c(-c3nc(-c4ccccc4)no3)cc2S(=O)(=O)NC(=N)NO)cc(OC)c1OC	13.5 µM	4.47 µM	3.09 µM	5.62 µM	6.92 µM	6.61 µM	7.41 µM	3.98 µM	13.2 µM
2.24 µM	–	2.95 µM	–	2.14 µM	–	1.91 µM	COc1cc(CSc2cc(Cl)c(-c3nc(-c4ccc(Cl)cc4)no3)cc2S(=O)(=O)NC(=N)NO)cc(OC)c1OC	7.76 µM	3.16 µM	1.95 µM	3.8 µM	2.95 µM	2.19 µM	4.17 µM	2.95 µM	9.33 µM
